Assay [1] in a line: nonspecific flux increase, KCNQ1-free cells – parental CHO cells, counter-screen for KCNQ1 potentiator project (AID 493006;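 active means duplicate-averaged activation above buffer control mean plus 5 SD of those controls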;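 on activation: fluorescence ratio of max minus min over baseline after K+ and Tl+ depolarization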). The settings on record: parental CHO-K1 cells, FluxOR thallium flux, at 10 µM; stronger effect = higher value. Summed up:
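Benchmarks – buffer and R-L3 controls · Assay system – untransfected host CHO-K1 cells with FluxOR thallium dye · Measure – fluorescence change ratio scaled 0% buffer, 100% R-L3 · Technique – kinetic thallium-flux fluorescence · Timing – overnight 37 °C plating, 90 min RT dye, 20 min compound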
In general terms: A counterscreen serves to expose hits that act by an unwanted route or on another target.

Assay [2] deals with Potassium voltage-gated channel subfamily KQT member 1 (Homo sapiens) (UniProt P51787). In words: enhancement of KCNQ1 channel thallium flux – FluxOR thallium flux, CHO cells, duplicates, confirmation (AID 493007;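 active means potentiation averaged over duplicate wells exceeding buffer-only control mean by more than 3 SD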;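 on outcome: cells depolarized by a potassium plus thallium sulfate stimulus after compound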). The following applies: KCNQ1 cell line, FluxOR thallium flux fluorescence, at 10 µM; stronger effect = higher value, % of reference activator effect, buffer zero. Summed up: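 Material: CHO cells stably expressing the KCNQ1 potassium channel / Times: dye 90 min then compound 20 min, both at room temperature / Detection: kinetic thallium influx fluorescence with FluxOR dye, 10 s baseline, 110 s post-stimulus / Benchmarks: buffer-only wells as 0% and R-L3 activator as 100% / Replicates: each compound tested in duplicate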

The target of assay [3] is Potassium voltage-gated channel subfamily KQT member 2 (Rattus norvegicus) (UniProt O88943). In words: KCNQ2 thallium flux enhancement – KCNQ2-CHO-K1 cells, selectivity assay for KCNQ1 potentiator project (AID 493009;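 active means mean duplicate potentiation above the buffer control mean plus 5 SD of buffer wells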;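 further: assay conditions were tuned for KCNQ1 rather than KCNQ2 modulators; signal is max minus min fluorescence divided by baseline after thallium stimulus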). The following applies: FluxOR thallium flux fluorescence, at 10 µM; stronger effect = higher value, scaled: buffer 0, activator control 100.
The target in assay [4] is Potassium voltage-gated channel subfamily KQT member 1 (Homo sapiens) (UniProt P51787). Description: KCNQ1 activators by electrophysiology – IonWorks patch clamp, KCNQ1-CHO cells, orthogonal assay for KCNQ1 potentiator project, confirmation (AID 493184). The following applies: automated patch clamp current, at 10 µM; stronger effect = higher value. Summed up: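 Probe or stimulus: depolarizing pulse to +40 mV from -90 mV; Material: CHO cells carrying KCNQ1; Compound: one dose, 10 µM final; Signal: automated voltage clamp, amphotericin B perforated patch; Read-out basis: percent current increase versus pre-compound level; Buffer or medium: pH 7.4 external bath; Replication: duplicates.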
Background: The patch-clamp technique gives a direct electrical read-out from membranes.

For assay [5], the target named is Potassium voltage-gated channel subfamily E member 1 (Homo sapiens) + Potassium voltage-gated channel subfamily KQT member 1 (Homo sapiens) (UniProt P15382+P51787). Description: KCNQ1-E1 channel activation – thallium flux, CHO-K1 KCNQ1/E1 cells, selectivity assay for KCNQ1 potentiator project, confirmation (AID 493186;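 active means mean duplicate activation above the buffer control mean plus 5 SD of those controls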). The following applies: FluxOR thallium flux, at 10 µM; stronger effect = higher value. Summed up:
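system = KCNQ1/E1-expressing stable CHO-K1 cell line | doses = single compound concentration per well | times = dye 90 min, compound 20 min, room temperature | measured by = FluxOR Tl+ flux fluorescence, kinetic read | evaluation = fluorescence rise relative to baseline, as percent of R-L3 response above buffer | controls = buffer and R-L3 | replicates = duplicate wells per compound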

Calls of active or inactive are those of the source.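 How the source made its calls, unless noted: active means current rise at least 3 SD above the untreated control mean in each of two repeat wells; inactive means the rest.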

Sequence of Potassium voltage-gated channel subfamily KQT member 2 (Rattus norvegicus) (O88943 whole entry, looked up): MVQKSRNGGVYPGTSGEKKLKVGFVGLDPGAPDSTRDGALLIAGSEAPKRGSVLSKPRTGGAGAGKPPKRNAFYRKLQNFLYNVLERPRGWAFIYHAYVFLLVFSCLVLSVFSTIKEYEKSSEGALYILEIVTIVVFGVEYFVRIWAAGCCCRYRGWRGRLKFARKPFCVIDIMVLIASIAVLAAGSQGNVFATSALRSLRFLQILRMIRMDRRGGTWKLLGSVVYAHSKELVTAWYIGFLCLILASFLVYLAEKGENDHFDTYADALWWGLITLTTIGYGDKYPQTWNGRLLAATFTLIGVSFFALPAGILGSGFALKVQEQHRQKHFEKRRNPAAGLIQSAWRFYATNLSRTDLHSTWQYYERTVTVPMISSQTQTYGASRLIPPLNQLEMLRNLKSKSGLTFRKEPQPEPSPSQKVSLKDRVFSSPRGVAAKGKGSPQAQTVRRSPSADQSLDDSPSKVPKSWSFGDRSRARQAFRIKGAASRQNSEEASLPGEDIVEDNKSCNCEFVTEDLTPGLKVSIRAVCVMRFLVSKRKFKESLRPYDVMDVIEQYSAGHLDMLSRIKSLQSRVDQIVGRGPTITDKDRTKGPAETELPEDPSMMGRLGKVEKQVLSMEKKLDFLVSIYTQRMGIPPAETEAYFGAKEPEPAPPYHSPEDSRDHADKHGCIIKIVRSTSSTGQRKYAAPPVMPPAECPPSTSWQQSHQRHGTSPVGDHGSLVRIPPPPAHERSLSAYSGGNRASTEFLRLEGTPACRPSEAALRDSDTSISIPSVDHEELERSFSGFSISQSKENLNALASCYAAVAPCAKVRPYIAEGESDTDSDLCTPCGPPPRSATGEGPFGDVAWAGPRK
Sequence of Potassium voltage-gated channel subfamily E member 1 (Homo sapiens) + Potassium voltage-gated channel subfamily KQT member 1 (Homo sapiens) (P51787 whole entry, looked up): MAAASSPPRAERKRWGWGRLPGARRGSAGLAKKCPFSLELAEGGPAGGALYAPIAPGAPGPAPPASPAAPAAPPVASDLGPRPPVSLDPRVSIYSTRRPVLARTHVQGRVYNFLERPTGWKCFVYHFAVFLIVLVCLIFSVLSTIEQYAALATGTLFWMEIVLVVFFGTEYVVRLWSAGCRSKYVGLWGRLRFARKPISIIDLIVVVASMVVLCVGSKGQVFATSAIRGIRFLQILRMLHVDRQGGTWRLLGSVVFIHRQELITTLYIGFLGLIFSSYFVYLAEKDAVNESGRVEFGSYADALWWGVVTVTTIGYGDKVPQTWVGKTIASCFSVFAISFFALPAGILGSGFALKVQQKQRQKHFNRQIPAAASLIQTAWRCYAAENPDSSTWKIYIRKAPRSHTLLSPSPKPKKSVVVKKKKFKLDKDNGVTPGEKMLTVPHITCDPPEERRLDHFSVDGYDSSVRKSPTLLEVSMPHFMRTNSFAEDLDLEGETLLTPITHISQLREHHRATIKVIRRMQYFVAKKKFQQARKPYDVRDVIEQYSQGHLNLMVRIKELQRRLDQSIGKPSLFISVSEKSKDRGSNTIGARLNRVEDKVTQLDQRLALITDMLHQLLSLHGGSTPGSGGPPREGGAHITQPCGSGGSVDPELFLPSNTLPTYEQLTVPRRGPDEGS
Sequence of Potassium voltage-gated channel subfamily KQT member 1 (Homo sapiens) (P51787 whole entry, looked up): as above

For the compound `COC(=O)C1=C(C)Nc2nc(-c3ccccc3)nn2C1c1ccc(C)o1` (stereo not given), the result in assay [1], in assay [3], in assay [4] and in assay [5] was inactive. In addition, the potentiation in assay [2] was 30% (active).

For the compound `COc1ccc(/C=N/N=C2/NC(=O)C(c3ccccc3)S2)c(OC)c1` (stereo not given), the result in assay [1], in assay [2], in assay [3] and in assay [4] was inactive.

`O=C(CSc1nnnn1-c1ccc(F)cc1)Nc1ccc(N2CCOCC2)c(Cl)c1`: the outcome in assay [1], in assay [2], in assay [3] and in assay [4] was inactive.

As to `CCCCN1CNC(=S)N(c2ccccc2OCC)C1`, the result in assay [1], in assay [2], in assay [3] and in assay [4] was inactive.

As to `CCOC(=O)c1ccc(NC(=S)N2CCSC2c2ccc(Br)cc2)cc1` (stereo not given), the outcome in assay [1], in assay [2], in assay [3] and in assay [4] was inactive.

As for `COc1ccc(Cl)cc1C(=O)NNC(=S)NC(=O)c1cc(-c2ccccc2)nc2ccccc12`, the result in assay [1], in assay [2], in assay [3], in assay [4] and in assay [5] was inactive.

Turning to `NS(=O)(=O)c1ccc(NC(=S)Nc2ccc(OCc3ccccc3)cc2)cc1`, the result in assay [1], in assay [2], in assay [3] and in assay [4] was inactive.

For `O=C(NC(=S)N1CCCc2ccccc21)c1ccc(Br)cc1`, the activation in assay [1] is 222% (active). Further, the potentiation in assay [2] is 112% (active); in assay [3], 300% (active). Besides, the outcome in assay [4] was inactive.

`O=C(Nc1ccc(Cl)cc1C(F)(F)F)C(Sc1cccc[n+]1[O-])c1ccccc1` (stereo not given): the outcome in assay [1], in assay [2], in assay [3], in assay [4] and in assay [5] was inactive.

As to `COc1ccc(NC(=O)CN(C)C(=O)c2ccc(N3CCOCC3)c([N+](=O)[O-])c2)cc1`, the activation in assay [1] is 151% (active). Further, the potentiation in assay [2] was 22% (active); in assay [3] it was 186% (active). Besides, the result in assay [4] was inactive.

For the compound `CCCn1c(=S)[nH]c2sc3c(c2c1=O)CCCC3`, in assay [1], the activation was 418% (active). The potentiation is 158% (active) in assay [2] and 434% (active) in assay [3]. Also, the result in assay [4] was inactive.

In the case of `Cc1ccc(C(=O)OCC(=O)Nc2sc3c(c2C#N)CCCC3)cc1NC(=O)c1ccco1`, the result in assay [1], in assay [2], in assay [3] and in assay [4] was inactive.

For the compound `COc1ccc(-c2csc(N(CCCN(C)C)C(=O)c3ccccc3C)n2)cc1`, the outcome in assay [1], in assay [2], in assay [3], in assay [4] and in assay [5] was inactive.

For the compound `CCN(CC)CCNc1ncnc2c1sc1nc(N3CCCC3)c3c(c12)CC(C)(C)OC3`, the outcome in assay [1], in assay [2], in assay [3], in assay [4] and in assay [5] was inactive.

Take `CCN(CC)CCSc1nc2ccccc2c(=S)n1-c1ccccc1`: the result in assay [1], in assay [2], in assay [3], in assay [4] and in assay [5] was inactive.

In the case of `O=C(CN1CCOCC1)N1CCN(c2nnc(-c3ccccc3)c3ccccc23)CC1`, the outcome in assay [1], in assay [2], in assay [3] and in assay [4] was inactive.

Turning to `CN(C)CCNc1ncnc2c1sc1nc(N3CCCC3)c3c(c12)CC(C)(C)OC3`, the result in assay [1], in assay [3] and in assay [4] was inactive. Also, in assay [2], the potentiation is 32% (active).

For the compound `S=c1nc(COc2ccccc2)[nH]c2ccccc12`, the activation in assay [1] was 698% (active). Besides, the values for the potentiation in assay [2] and in assay [3] were 212% (active) and 552% (active), respectively. Also, the outcome in assay [4] was inactive.

Take `CC(NC(=O)c1ccccc1Cl)C1CC2CCC1C2` (stereo not given): the outcome in assay [1], in assay [2], in assay [3], in assay [4] and in assay [5] was inactive.

In the case of `CCCOC(=O)C1=C(C)NC2=C(C(=O)CCC2)C1c1ccc(N(C)C)cc1` (stereo not given), the result in assay [1], in assay [2], in assay [3], in assay [4] and in assay [5] was inactive.

`COc1cccc(/C=N/n2c(SC)nnc2-c2ccccc2)c1O`: the outcome in assay [1], in assay [2], in assay [3], in assay [4] and in assay [5] was inactive.

With `COC(=O)C1=C(C)Nc2nnnn2C1c1ccc(Cl)cc1Cl` (stereo not given), the result in assay [1], in assay [2], in assay [3] and in assay [4] was inactive.

Turning to `COc1ccc(CNC(=O)CSc2nc3ccc(OC)cc3[nH]2)cc1`, the result in assay [1], in assay [2], in assay [3], in assay [4] and in assay [5] was inactive.

As to `CCOc1cc(CN2CCOCC2)cc(C(C)=O)c1`, the result in assay [1], in assay [3], in assay [4] and in assay [5] was inactive. Besides, the potentiation in assay [2] is 23.5% (active).

As for `C=CCSc1nc2sc3c(c2c(=O)n1CC)CCc1ccccc1-3`, the activation in assay [1] was 160% (active). Also, the figures for the potentiation in assay [2] and in assay [3] were 91% (active) and 192% (active), respectively. Further, the result in assay [4] was inactive.

On to `O=c1c2ccccc2oc2cc(NCCCN3CCOCC3)ccc12`, for which the outcome in assay [1], in assay [3], in assay [4] and in assay [5] was inactive. For the same compound, in assay [2], the potentiation is 29.5% (active).

For the compound `Cc1sc2ncnc(N3CCN(Cc4ccccc4)CC3)c2c1-c1ccccc1`, the result in assay [1], in assay [3], in assay [4] and in assay [5] was inactive. In assay [2], the potentiation is 184% (active).

As for `CCCc1cc2c(=O)c(-c3ccccn3)c(C)oc2cc1O`, the result in assay [1], in assay [2], in assay [3] and in assay [4] was inactive.

`COc1ccc(OC)c(NC(=S)NC(=O)c2ccc(Br)o2)c1`: the outcome in assay [1], in assay [2], in assay [3], in assay [4] and in assay [5] was inactive.

Consider `CC(c1ccccc1)c1nnc(N)s1` (stereo not given), for which the result in assay [1], in assay [2], in assay [3], in assay [4] and in assay [5] was inactive.
